Measurements from ChEMBL document CHEMBL1122183, “Enhanced antitumor properties of 3'-(4-morpholinyl) and 3'-(4-methoxy-1-piperidinyl) derivatives of 3'-deaminodaunorubicin” (1982).
“And” between values parts separate entries of the source, which are not always exact repeats. Equal entries are not always repeated.

Columns and labels:
Nucleic Acid = experiment: Thermal denaturation temperature (Tm) of isolated calf thymus helical DNA was measured; format: functional; conditions: Bos taurus
Procedure, shortened: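 Calf thymus DNA (P) 5.2 × 10^-5 M and drug 5.2 × 10^-6 M in 0.01 M phosphate buffer, pH 7, with EDTA and 5% final Me2SO. ΔTm is Tm of the DNA–drug complex minus Tm of DNA alone. Values <1 are read as insignificant binding.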

L1210 [1] = experiment: Concentration of drug necessary to reduce by 50% the incorporation of tritiated uridine in the RNA of actively growing L1210 cells.; format: functional, Mus musculus; conditions: read-out: ED50 (the source's name)
Procedure, shortened: (§1)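 Actively growing L1210 cells. Drug first dissolved in Me2SO, giving 1% final Me2SO. Incorporation of [3H]thymidine into DNA and [3H]uridine into RNA measured. ED50 is the drug concentration that reduces incorporation by 50%.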

Mus musculus = species on record: Mus musculus; experiment: Percentage rate of O2 consumption by liver microsomes and NADPH in the presence compared to the rate in presence of doxorubicin.; format: functional
Procedure, shortened: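 Rate of O2 consumption by liver microsomes with NADPH measured with the analogue at a single drug concentration. Expressed as a percentage of the rate obtained with doxorubicin.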

P388 = experiment: Antitumor efficacy at optimal dose of compound was measured against P388 leukemia in mice; format: functional, Mus musculus
Procedure, shortened: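 Mice inoculated ip with P388 cells on day 0, then dosed on days 5, 9 and 13 across a series of doses, under NCI protocols. % T/C is the ratio of mean survival time of treated to untreated mice ×100; T/C >120 taken as active. Values are averages of two tests, or one test where only one was run.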

L1210 [2] = experiment: Concentration of drug necessary to reduce by 50% the incorporation of tritiated thymidine in the DNA of actively growing L1210 cells; format: functional, Mus musculus; conditions: read-out: ED50 (the source's name); procedure, shortened: as §1

SMILES | EC50 (L1210 [1]; Mus musculus, L1210) [nM] | EC50 (L1210 [2]; Mus musculus, L1210) [nM] | EC50 (L1210 [1]) | EC50 (L1210 [2]) | ΔTm (Nucleic Acid) [°C] | O2 consumption (Mus musculus) [%] | T/C (P388) [%]
COc1cccc2c1C(=O)c1c(O)c3c(c(O)c1C2=O)C[C@@](O)(C(C)=O)C[C@@H]3OC1CC(NC2CCOCC2)C(O)C(C)O1 (stereo partly specified) | 610 | 2000 |  |  | 4 | 68 | 136
COc1cccc2c1C(=O)c1c(O)c3c(c(O)c1C2=O)C[C@@](O)(C(C)=O)C[C@@H]3OC1CC(N2CCC(OC)CC2)C(O)C(C)O1 (stereo partly specified) | 120 | 630 |  |  | 13.3 | 82 | 199
COc1cccc2c1C(=O)c1c(O)c3c(c(O)c1C2=O)C[C@@](O)(C(C)=O)C[C@@H]3OC1CC(N2CCOCC2)C(O)C(C)O1 (stereo partly specified) |  |  | 100 nM and 14 nM | 760 nM and 340 nM | 6.1 | 25 | 166
COc1cccc2c1C(=O)c1c(O)c3c(c(O)c1C2=O)C[C@@](O)(C(=O)CO)C[C@@H]3O[C@H]1C[C@H](N)[C@H](O)[C@H](C)O1 [DOXORUBICIN] | 580 | 1500 |  |  | 13.4 | 100 | 160
COc1cccc2c1C(=O)c1c(O)c3c(c(O)c1C2=O)C[C@@](O)(C(C)=O)C[C@@H]3OC1CC(NC2CCCCC2)C(O)C(C)O1 (stereo partly specified) | 16000 | 64000 |  |  | 0.7 | 57 | 

Second part, led by results:

EC50 (L1210 [1]; Mus musculus, L1210) [nM] | EC50 (L1210 [2]; Mus musculus, L1210) [nM] | EC50 (L1210 [1]) | EC50 (L1210 [2]) | SMILES | ΔTm (Nucleic Acid) [°C] | O2 consumption (Mus musculus) [%] | T/C (P388) [%]
530 | 2200 |  |  | COc1cccc2c1C(=O)c1c(O)c3c(c(O)c1C2=O)C[C@@](O)(C(C)O)C[C@@H]3O[C@H]1C[C@H](N2CCOCC2)[C@H](O)[C@H](C)O1 (stereo partly specified) | 4.1 | 29 | 153
50 | 500 |  |  | COc1cccc2c1C(=O)c1c(O)c3c(c(O)c1C2=O)C[C@@](O)(C(C)=O)C[C@@H]3OC1CC(N2CCCCC2)C(O)C(C)O1 (stereo partly specified) | 16.8 | 8 | 177
330 | 660 |  |  | COc1cccc2c1C(=O)c1c(O)c3c(c(O)c1C2=O)C[C@@](O)(C(C)=O)C[C@@H]3O[C@H]1C[C@H](N)[C@H](O)[C@H](C)O1 [DAUNORUBICIN] |  |  | 130
80 | 580 |  |  | COc1cccc2c1C(=O)c1c(O)c3c(c(O)c1C2=O)C[C@@](O)(C(C)O)C[C@@H]3O[C@H]1C[C@H](N2CCC(OC)CC2)[C@H](O)[C@H](C)O1 (stereo partly specified) | 9.5 | 64 | 199
40 | 620 |  |  | COc1cccc2c1C(=O)c1c(O)c3c(c(O)c1C2=O)C[C@@](O)(C(C)O)C[C@@H]3O[C@H]1C[C@H](N2CCCCC2)[C@H](O)[C@H](C)O1 (stereo partly specified) | 12.9 |  | 162
